Active and inactive are the calls of the source. No cut-off for these calls is given here.
What was measured:
[1] = Cmax in human at 500 mg, po by […] analysis; settings: in vivo
[2] = Cmax in common marmoset at 40 mg/kg, po measured on day 1 by […] analysis; format: ADME, organism-based, Callithrix jacchus; parameters: dose 40 mg/kg, route oral; settings: in vivo
Summary of the method: (§1)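 Six marmosets (25–64 months, 310–560 g) received one oral 40 mg/kg levofloxacin dose in banana milkshake. Two groups of three were bled at 0.5, 2 and 6 h or at 1, 4 and 8 h. Lithium-heparin plasma was stored at −70°C and assayed by LC-MS/MS-ESI against a spiked-plasma calibration curve (0.1–50 μg/ml). PK parameters were derived from the pooled profile.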

Francisella tularensis = assay: Antimicrobial activity against Francisella tularensis SCHU S4 infected in common marmoset assessed as survival of marmoset at 16.5 mg/kg BID for 10 days measured on day 24; format: functional, organism-based; parameters: dose 16.5 mg/kg
[3] = Half life in common marmoset at 40 mg/kg, po BID measured on day 1 by […] analysis; format: ADME, organism-based, Callithrix jacchus; parameters: dose 40 mg/kg, route oral; settings: in vivo
Summary of the method: (§2)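 Marmosets were dosed orally with 40 mg/kg levofloxacin twice daily in banana milkshake for 7 days. On day 1, group A (n=3) was bled predose and at 1, 4 and 8 h, and group B (n=3) at 0.5, 2, 6 and 12 h. Heparinised plasma was stored at −70°C and measured by LC-MS/MS-ESI (calibration 0.1–50 μg/ml). PK parameters were calculated.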

[4] = Tmax in human at 500 mg, po QD measured on day 10 by […] analysis; format: ADME, organism-based; settings: in vivo
[5] = Half life in Rhesus monkey at 15 mg/kg by LS/MS/MS analysis; format: ADME, organism-based, Macaca mulatta; parameters: dose 15 mg/kg; settings: in vivo
Callithrix jacchus [6] = assay: AUC in common marmoset at 40 mg/kg, po measured on day 1 by […] analysis; format: ADME, organism-based, Plasma; parameters: dose 40 mg/kg, route oral; settings: in vivo; summary of the method: as §1
[7] = Half life in common marmoset at 40 mg/kg, po BID measured on day 7 by […] analysis; format: ADME, organism-based, Callithrix jacchus; parameters: dose 40 mg/kg, route oral; settings: in vivo
Summary of the method: (§3)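 Oral levofloxacin, 40 mg/kg twice daily in banana milkshake for 7 consecutive days. Day-7 sampling: predose and 1, 4 and 8 h (group A, n=3); 0.5, 2, 6 and 12 h (group B, n=3). Lithium-heparin plasma was held at −70°C and quantified by LC-MS/MS-ESI against spiked-plasma standards (0.1–50 μg/ml). PK parameters were derived.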

[8] = Cmax in Rhesus monkey at 15 mg/kg by […] analysis; format: ADME, organism-based, Macaca mulatta; parameters: dose 15 mg/kg; settings: in vivo
Homo sapiens [9] = assay: AUC (0 to infinity) in human at 500 mg, po QD measured on day 10 by […] analysis; format: ADME, organism-based, Plasma; parameters: dose 500 mg, route oral, time infinity; settings: in vivo
Callithrix jacchus [10] = assay: AUC in common marmoset at 40 mg/kg, po BID measured on day 7 by […] analysis; format: ADME, organism-based, Plasma; parameters: dose 40 mg/kg, route oral; settings: in vivo; summary of the method: as §3
Rhesus monkey [11] = assay: AUC (0 to infinity) in Rhesus monkey at 15 mg/kg by […] analysis; format: ADME, organism-based, Macaca mulatta, Plasma; parameters: time infinity, dose 15 mg/kg; settings: in vivo
[12] = Half life in Rhesus monkey at 15 mg/kg followed by 4 mg/kg in 12 hrs dosing interval by LS/MS/MS analysis; format: ADME, organism-based, Macaca mulatta; settings: in vivo
[13] = Cmax in common marmoset at 40 mg/kg, po BID measured on day 7 by […] analysis; format: ADME, organism-based, Callithrix jacchus; parameters: dose 40 mg/kg, route oral; settings: in vivo; summary of the method: as §3
[14] = Half life in common marmoset at 40 mg/kg, po measured on day 1 by […] analysis; format: ADME, organism-based, Callithrix jacchus; parameters: dose 40 mg/kg, route oral; settings: in vivo; summary of the method: as §1
[15] = Tmax in Rhesus monkey at 15 mg/kg followed by 4 mg/kg in 12 hrs dosing interval by […] analysis; format: ADME, organism-based, Macaca mulatta; settings: in vivo
[16] = Half life in human at 500 mg, po by LS/MS/MS analysis; format: ADME, organism-based; settings: in vivo
[17] = Cmax in Rhesus monkey at 15 mg/kg followed by 4 mg/kg in 12 hrs dosing interval by […] analysis; format: ADME, organism-based, Macaca mulatta; parameters: dose 15 mg/kg; settings: in vivo
[18] = Half life in human at 500 mg, po QD measured on day 10 by LS/MS/MS analysis; format: ADME, organism-based; settings: in vivo
[19] = Cmax in common marmoset at 40 mg/kg, po BID measured on day 1 by […] analysis; format: ADME, organism-based, Callithrix jacchus; parameters: dose 40 mg/kg, route oral; settings: in vivo; summary of the method: as §2
[20] = Cmax in human at 500 mg, po QD measured on day 10 by […] analysis; settings: in vivo
[21] = Tmax in human at 500 mg, po by […] analysis; format: ADME, organism-based; settings: in vivo
[22] = Tmax in common marmoset at 40 mg/kg, po BID measured on day 7 by […] analysis; format: ADME, organism-based, Callithrix jacchus; parameters: dose 40 mg/kg, route oral; settings: in vivo; summary of the method: as §3
Callithrix jacchus [23] = assay: AUC in common marmoset at 40 mg/kg, po BID measured on day 1 by […] analysis; format: ADME, organism-based, Plasma; parameters: dose 40 mg/kg, route oral; settings: in vivo; summary of the method: as §2
[24] = Tmax in Rhesus monkey at 15 mg/kg by […] analysis; format: ADME, organism-based, Macaca mulatta; parameters: dose 15 mg/kg; settings: in vivo
Rhesus monkey [25] = assay: AUC (0 to infinity) in Rhesus monkey at 15 mg/kg followed by 4 mg/kg in 12 hrs dosing interval by […] analysis; format: ADME, organism-based, Macaca mulatta, Plasma; parameters: dose 15 mg/kg, time infinity; settings: in vivo
Homo sapiens [26] = assay: AUC (0 to infinity) in human at 500 mg, po by […] analysis; format: ADME, organism-based, Plasma; parameters: dose 500 mg, time infinity, route oral; settings: in vivo

## C[C@H]1COc2c(N3CCN(C)CC3)c(F)cc3c(=O)c(C(=O)O)cn1c23.C[C@H]1COc2c(N3CCN(C)CC3)c(F)cc3c(=O)c(C(=O)O)cn1c23.O [LEVOFLOXACIN]
[1]
  Cmax: 8.5 µg/mL
[2]
  Cmax: 18.8 µg/mL
Francisella tularensis
  Activity: Active
[3]
  half-life: 2.4 h
[4]
  Tmax: 1.1 h
[5]
  half-life: 2 h
Callithrix jacchus [6]
  AUC: 112.4 µg/mL/h
[7]
  half-life: 2.3 h
[8]
  Cmax: 5.1 µg/mL
Homo sapiens [9]
  AUC: 47.5 µg·h/mL
Callithrix jacchus [10]
  AUC: 81.4 µg/mL/h
Rhesus monkey [11]
  AUC: 21.3 µg·h/mL
[12]
  half-life: 3.4 h
[13]
  Cmax: 20.9 µg/mL
[14]
  half-life: 3.9 h
[15]
  Tmax: 2.2 h
[16]
  half-life: 6.4 h
[17]
  Cmax: 5.3 µg/mL
[18]
  half-life: 7.6 h
[19]
  Cmax: 16.5 µg/mL
[20]
  Cmax: 5.7 µg/mL
[21]
  Tmax: 1.5 h
[22]
  Tmax: 0.5 h
Callithrix jacchus [23]
  AUC: 63.6 µg/mL/h
[24]
  Tmax: 1.5 h
Rhesus monkey [25]
  AUC: 33.4 µg·h/mL
Homo sapiens [26]
  AUC: 56.3 µg·h/mL

Source: ChEMBL document CHEMBL1671723, “Bioavailability and efficacy of levofloxacin against Francisella tularensis in the common marmoset (Callithrix jacchus)” (Antimicrob Agents Chemother, 2010)
